Data published in ChEMBL document CHEMBL4130494, “Crassiflorone derivatives that inhibit Trypanosoma brucei glyceraldehyde-3-phosphate dehydrogenase (TbGAPDH) and Trypanosoma cruzi trypanothione reductase (TcTR) and display trypanocidal activity” (Eur J Med Chem, 2017).
≈ marks a conversion by molar mass, not a printed value. Calls of active or inactive are those of the source. The calls are words filed in the database; no cut-off is given here.

How the values were obtained:
Trypanosoma brucei = experiment: Inhibition of Trypanosoma brucei glyceraldehyde-3-phosphate dehydrogenase at 10 uM using GAP as substrate in presence of NAD+ by spectrophotometric method relative to control
How it was run: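 Recombinant TbGAPDH (200–300 μg protein) in 10 mM triethanolamine, 1.7 mM NaHCO3, 100 mM KCl, 5 mM MgSO4, 1 mM EDTA, pH 7.6, 25 °C, with 400 μM NAD+, 500 μM KH2PO4, 300 μM GAP; NAD+ reduction followed at 340 nm; inhibitors from DMSO stocks; triplicate; reported as percentage activity.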

[1] = biological target: Trypanothione reductase (Trypanosoma cruzi) (UniProt P28593); experiment: Inhibition of Trypanosoma cruzi trypanothione reductase assessed as reduction in NADPH consumption at 10 uM using 100 uM trypanothione disulfide as substrate by spectrophotometric method
How it was run: (§1)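 Recombinant TcTR (5–10 mU) at 25 °C in 40 mM HEPES, 1 mM EDTA, pH 7.5, 100 μM NADPH, 5% DMSO; started with trypanothione disulfide; NADPH consumption read at 340 nm; percentage inhibition calculated.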

[2] = biological target: Trypanothione reductase (Trypanosoma cruzi) (UniProt P28593); experiment: Inhibition of Trypanosoma cruzi trypanothione reductase assessed as reduction in NADPH consumption at 10 uM using 40 uM trypanothione disulfide as substrate by spectrophotometric method; how it was run: as §1
hERG (KCNH2) = hERG (KCNH2) (Homo sapiens, UniProt Q12809); experiment: Inhibition of Tracer Red binding to human ERG expressed in membranes at 10 uM by fluorescence polarization assay relative to control; conditions: membranes expressing human ERG, probe Tracer Red
How it was run: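 Fluorescence polarization displacement of a high-affinity red fluorescent tracer from hERG channel–containing membrane fraction.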

CYP1A2 = biological target: T1, CYP1A2 (Homo sapiens, UniProt P05177); experiment: Inhibition of human CYP1A2 at 10 uM by P450-Glo assay relative to control; assay type: ADME
T1 sequence (P05177 whole entry): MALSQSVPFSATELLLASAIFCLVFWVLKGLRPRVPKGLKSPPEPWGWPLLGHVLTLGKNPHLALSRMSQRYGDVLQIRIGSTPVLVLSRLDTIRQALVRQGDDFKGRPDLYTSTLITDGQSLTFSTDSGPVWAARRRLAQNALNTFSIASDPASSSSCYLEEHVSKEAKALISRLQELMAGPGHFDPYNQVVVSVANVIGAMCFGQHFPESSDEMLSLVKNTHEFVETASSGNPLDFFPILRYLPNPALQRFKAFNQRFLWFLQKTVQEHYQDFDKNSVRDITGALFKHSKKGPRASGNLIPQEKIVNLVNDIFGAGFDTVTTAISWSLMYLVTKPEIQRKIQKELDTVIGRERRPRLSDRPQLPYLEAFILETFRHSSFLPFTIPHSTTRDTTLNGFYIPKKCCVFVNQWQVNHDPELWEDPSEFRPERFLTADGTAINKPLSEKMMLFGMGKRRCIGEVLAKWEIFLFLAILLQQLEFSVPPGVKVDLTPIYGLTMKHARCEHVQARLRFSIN
How it was run: (§2)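 P450-Glo luminescent platform: CYP action on each substrate generates light; decreased light taken as inhibition.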

CYP2C9 = CYP2C9 (Homo sapiens, UniProt P11712); experiment: Inhibition of human CYP2C9 at 10 uM by P450-Glo assay relative to control; assay type: ADME; how it was run: as §2
CYP2C19 = CYP2C19 (Homo sapiens, UniProt P33261); experiment: Inhibition of human CYP2C19 at 10 uM by P450-Glo assay relative to control; assay type: ADME; how it was run: as §2
CYP2D6 = CYP2D6 (Homo sapiens, UniProt P10635); experiment: Inhibition of human CYP2D6 at 10 uM by P450-Glo assay relative to control; assay type: ADME; how it was run: as §2
CYP3A4 = CYP3A4 (Homo sapiens, UniProt P08684); experiment: Inhibition of human CYP3A4 at 10 uM by P450-Glo assay relative to control; assay type: ADME; how it was run: as §2
[3] = Cytotoxicity against human A549 cells assessed as cell growth at 10 uM by CellTiter-Glo assay relative to control; assay type: cell-based; conditions: read-out: Activity
How it was run: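 A549 cells; cellular ATP measured by CellTiter-Glo luminescence as a proxy for cell number; paclitaxel 10 μM as positive control.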

786-0 = experiment: Cytotoxicity against human 786-O cells assessed as mitochondrial viability at 10 uM by CMXRos staining based high-content imaging analysis relative to control; assay type: cell-based; conditions: 786-0, 10 µM
How it was run: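 786-O cells kept in RPMI-1640 with 2 mM glutamine, 10% FCS, streptomycin and penicillin G; mitochondria of live cells stained with MitoTracker Red CMXRos and imaged by high-content imaging.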

[4] = biological target: T2, Pteridine reductase 1 (Leishmania major) (UniProt Q01782); experiment: Inhibition of Leishmania major pteridine reductase 1 assessed as reduction in conversion of dihydrobiopterin to tetrahydrobiopterin at 10 uM up to 50 mins in presence of NADPH by cytochrome c reduction coupled photometric assay relative to control
T2 sequence (whole entry): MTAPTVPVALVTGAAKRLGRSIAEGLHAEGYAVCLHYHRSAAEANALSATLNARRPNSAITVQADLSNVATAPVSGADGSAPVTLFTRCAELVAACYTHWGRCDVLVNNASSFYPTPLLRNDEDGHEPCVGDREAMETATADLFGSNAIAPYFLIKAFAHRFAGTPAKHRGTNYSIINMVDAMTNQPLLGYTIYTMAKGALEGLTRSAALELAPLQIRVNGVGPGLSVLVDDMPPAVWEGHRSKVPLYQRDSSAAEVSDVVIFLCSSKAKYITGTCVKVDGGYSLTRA

[5] = biological target: T3, Pteridine reductase, putative (Trypanosoma brucei) (UniProt Q581W1); experiment: Inhibition of Trypanosoma brucei pteridine reductase 1 assessed as reduction in conversion of dihydrobiopterin to tetrahydrobiopterin at 10 uM up to 50 mins in presence of NADPH by cytochrome c reduction coupled photometric assay relative to control
T3 sequence (whole entry): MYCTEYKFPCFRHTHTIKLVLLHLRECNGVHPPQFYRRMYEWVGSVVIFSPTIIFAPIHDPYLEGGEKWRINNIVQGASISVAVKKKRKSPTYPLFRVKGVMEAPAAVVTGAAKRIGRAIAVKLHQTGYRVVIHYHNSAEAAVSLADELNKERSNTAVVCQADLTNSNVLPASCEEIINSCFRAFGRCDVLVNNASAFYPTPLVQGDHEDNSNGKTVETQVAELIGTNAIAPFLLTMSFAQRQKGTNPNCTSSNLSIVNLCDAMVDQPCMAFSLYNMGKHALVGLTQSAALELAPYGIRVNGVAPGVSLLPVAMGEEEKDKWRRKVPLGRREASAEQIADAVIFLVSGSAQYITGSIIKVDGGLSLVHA

[6] = Solubility in PBS after overnight incubation by nephelometry; assay type: physicochemical
[7] = Solubility in pH 7.4 Hanks simulated body fluid after overnight incubation by nephelometry; assay type: physicochemical
Trypanothione reductase = Trypanothione reductase (Trypanosoma cruzi, UniProt P28593); experiment: Inhibition of Trypanosoma cruzi trypanothione reductase assessed as reduction in NADPH consumption using varying levels of trypanothione disulfide as substrate by Lineweaver-Burk plot analysis
How it was run: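 Recombinant T. cruzi TR (5-10 mU) at 25 °C in 40 mM HEPES, 1 mM EDTA, pH 7.5, with 100 μM NADPH and 5% DMSO. Reaction started with TS2 and NADPH consumption followed at 340 nm. TS2 varied at 20, 40, 60, 100 and 200 μM without inhibitor and at two fixed inhibitor concentrations. Inhibition type read from Lineweaver-Burk plots. Ki fitted from direct plot by non-linear least squares. Inhibitor assays run at least in duplicate.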

[8] = biological target: Trypanothione reductase (Trypanosoma cruzi) (UniProt P28593); experiment: Inhibition of Trypanosoma cruzi trypanothione reductase assessed as reduction in NADPH consumption at 5 uM using 100 uM trypanothione disulfide as substrate by spectrophotometric method relative to control; how it was run: as §1
[9] = biological target: Trypanothione reductase (Trypanosoma cruzi) (UniProt P28593); experiment: Inhibition of Trypanosoma cruzi trypanothione reductase assessed as reduction in NADPH consumption at 5 uM using 40 uM trypanothione disulfide as substrate by spectrophotometric method relative to control; how it was run: as §1
[10] = biological target: T2, Pteridine reductase 1 (Leishmania major); experiment: Inhibition of Leishmania major pteridine reductase 1 assessed as reduction in conversion of dihydrobiopterin to tetrahydrobiopterin at 25 uM up to 50 mins in presence of NADPH by cytochrome c reduction coupled photometric assay relative to control
[11] = biological target: T3, Pteridine reductase, putative (Trypanosoma brucei); experiment: Inhibition of Trypanosoma brucei pteridine reductase 1 assessed as reduction in conversion of dihydrobiopterin to tetrahydrobiopterin at 25 uM up to 50 mins in presence of NADPH by cytochrome c reduction coupled photometric assay relative to control
[12] = tested on: Trypanosoma brucei brucei; experiment: Growth inhibition of Trypanosoma brucei brucei Lister 427 bloodstream forms at 5 uM by SYBR Green based assay relative to control; assay type: functional; conditions: read-out: GI
[13] = biological target: Trypanothione reductase (Trypanosoma cruzi) (UniProt P28593); experiment: Inhibition of Trypanosoma cruzi trypanothione reductase assessed as reduction in NADPH consumption at 2.5 uM using 100 uM trypanothione disulfide as substrate by spectrophotometric method relative to control; how it was run: as §1
[14] = biological target: Trypanothione reductase (Trypanosoma cruzi) (UniProt P28593); experiment: Inhibition of Trypanosoma cruzi trypanothione reductase assessed as reduction in NADPH consumption at 2.5 uM using 40 uM trypanothione disulfide as substrate by spectrophotometric method relative to control; how it was run: as §1

Chain of CYP2C9 (P11712 whole entry): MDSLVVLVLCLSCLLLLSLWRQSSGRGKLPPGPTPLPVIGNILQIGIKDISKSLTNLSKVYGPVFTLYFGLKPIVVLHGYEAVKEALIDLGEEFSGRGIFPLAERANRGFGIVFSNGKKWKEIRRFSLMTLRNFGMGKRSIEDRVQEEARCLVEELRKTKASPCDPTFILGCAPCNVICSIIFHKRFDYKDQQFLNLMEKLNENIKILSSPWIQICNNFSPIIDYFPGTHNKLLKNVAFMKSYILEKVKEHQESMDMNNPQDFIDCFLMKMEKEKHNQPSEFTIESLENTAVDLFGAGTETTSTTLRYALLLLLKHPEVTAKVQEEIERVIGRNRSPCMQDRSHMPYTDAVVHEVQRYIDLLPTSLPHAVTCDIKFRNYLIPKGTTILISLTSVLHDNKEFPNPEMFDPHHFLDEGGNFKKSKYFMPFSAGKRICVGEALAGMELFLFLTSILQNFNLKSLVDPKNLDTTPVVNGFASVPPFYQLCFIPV
Chain of CYP2C19 (P33261 whole entry): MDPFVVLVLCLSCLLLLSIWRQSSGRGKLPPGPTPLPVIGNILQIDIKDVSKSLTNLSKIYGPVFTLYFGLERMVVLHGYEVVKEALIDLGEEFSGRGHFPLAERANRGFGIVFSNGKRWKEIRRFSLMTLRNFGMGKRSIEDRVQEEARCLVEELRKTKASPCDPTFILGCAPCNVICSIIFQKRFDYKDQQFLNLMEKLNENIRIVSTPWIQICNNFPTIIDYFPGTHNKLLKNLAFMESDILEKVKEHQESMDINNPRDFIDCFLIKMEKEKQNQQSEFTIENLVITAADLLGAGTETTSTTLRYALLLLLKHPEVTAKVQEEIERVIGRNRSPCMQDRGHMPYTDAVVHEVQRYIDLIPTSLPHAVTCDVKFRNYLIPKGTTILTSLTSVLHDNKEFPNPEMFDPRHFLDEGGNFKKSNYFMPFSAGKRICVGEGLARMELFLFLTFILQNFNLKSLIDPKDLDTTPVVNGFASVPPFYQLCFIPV
Chain of CYP2D6 (P10635 whole entry): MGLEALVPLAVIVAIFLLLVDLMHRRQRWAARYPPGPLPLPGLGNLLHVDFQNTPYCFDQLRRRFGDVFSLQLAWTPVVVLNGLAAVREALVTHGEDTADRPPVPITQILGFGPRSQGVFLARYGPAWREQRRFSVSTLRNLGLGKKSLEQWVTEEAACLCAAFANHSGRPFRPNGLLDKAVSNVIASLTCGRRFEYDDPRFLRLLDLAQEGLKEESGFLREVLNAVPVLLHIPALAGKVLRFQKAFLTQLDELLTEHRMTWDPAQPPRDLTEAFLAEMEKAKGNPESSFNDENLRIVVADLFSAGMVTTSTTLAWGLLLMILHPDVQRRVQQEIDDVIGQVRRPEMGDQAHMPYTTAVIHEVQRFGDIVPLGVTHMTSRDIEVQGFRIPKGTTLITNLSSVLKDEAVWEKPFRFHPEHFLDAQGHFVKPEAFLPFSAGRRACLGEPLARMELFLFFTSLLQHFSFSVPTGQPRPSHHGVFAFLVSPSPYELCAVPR
Chain of Trypanothione reductase (Trypanosoma cruzi) (P28593 whole entry, looked up): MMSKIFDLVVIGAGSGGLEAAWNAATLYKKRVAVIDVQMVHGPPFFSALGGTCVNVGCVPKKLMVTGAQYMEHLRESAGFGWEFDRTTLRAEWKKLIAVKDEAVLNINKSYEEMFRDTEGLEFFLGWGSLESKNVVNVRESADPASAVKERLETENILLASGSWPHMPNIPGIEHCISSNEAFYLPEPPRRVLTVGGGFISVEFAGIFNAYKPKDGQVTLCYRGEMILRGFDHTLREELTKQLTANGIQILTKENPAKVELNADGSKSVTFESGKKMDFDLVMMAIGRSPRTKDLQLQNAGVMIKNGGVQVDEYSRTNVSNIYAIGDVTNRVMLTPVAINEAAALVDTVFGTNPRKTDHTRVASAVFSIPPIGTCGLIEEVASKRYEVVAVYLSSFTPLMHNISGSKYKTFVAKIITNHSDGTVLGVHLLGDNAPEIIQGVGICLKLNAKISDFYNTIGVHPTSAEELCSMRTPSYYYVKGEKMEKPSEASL
Chain of CYP3A4 (P08684 whole entry): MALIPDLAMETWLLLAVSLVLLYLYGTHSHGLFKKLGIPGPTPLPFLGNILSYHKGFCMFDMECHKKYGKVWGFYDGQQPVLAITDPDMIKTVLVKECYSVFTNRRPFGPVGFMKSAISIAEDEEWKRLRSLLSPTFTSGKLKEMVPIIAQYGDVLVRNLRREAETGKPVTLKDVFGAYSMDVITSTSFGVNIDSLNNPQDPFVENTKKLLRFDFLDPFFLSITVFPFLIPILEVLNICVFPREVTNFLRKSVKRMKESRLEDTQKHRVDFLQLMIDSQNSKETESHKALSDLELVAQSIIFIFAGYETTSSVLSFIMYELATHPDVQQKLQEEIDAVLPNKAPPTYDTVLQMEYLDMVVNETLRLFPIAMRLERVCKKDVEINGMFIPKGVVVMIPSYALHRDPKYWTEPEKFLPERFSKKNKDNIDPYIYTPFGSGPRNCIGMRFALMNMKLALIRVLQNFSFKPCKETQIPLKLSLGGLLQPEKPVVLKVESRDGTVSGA
Chain of hERG (KCNH2) (Q12809 whole entry): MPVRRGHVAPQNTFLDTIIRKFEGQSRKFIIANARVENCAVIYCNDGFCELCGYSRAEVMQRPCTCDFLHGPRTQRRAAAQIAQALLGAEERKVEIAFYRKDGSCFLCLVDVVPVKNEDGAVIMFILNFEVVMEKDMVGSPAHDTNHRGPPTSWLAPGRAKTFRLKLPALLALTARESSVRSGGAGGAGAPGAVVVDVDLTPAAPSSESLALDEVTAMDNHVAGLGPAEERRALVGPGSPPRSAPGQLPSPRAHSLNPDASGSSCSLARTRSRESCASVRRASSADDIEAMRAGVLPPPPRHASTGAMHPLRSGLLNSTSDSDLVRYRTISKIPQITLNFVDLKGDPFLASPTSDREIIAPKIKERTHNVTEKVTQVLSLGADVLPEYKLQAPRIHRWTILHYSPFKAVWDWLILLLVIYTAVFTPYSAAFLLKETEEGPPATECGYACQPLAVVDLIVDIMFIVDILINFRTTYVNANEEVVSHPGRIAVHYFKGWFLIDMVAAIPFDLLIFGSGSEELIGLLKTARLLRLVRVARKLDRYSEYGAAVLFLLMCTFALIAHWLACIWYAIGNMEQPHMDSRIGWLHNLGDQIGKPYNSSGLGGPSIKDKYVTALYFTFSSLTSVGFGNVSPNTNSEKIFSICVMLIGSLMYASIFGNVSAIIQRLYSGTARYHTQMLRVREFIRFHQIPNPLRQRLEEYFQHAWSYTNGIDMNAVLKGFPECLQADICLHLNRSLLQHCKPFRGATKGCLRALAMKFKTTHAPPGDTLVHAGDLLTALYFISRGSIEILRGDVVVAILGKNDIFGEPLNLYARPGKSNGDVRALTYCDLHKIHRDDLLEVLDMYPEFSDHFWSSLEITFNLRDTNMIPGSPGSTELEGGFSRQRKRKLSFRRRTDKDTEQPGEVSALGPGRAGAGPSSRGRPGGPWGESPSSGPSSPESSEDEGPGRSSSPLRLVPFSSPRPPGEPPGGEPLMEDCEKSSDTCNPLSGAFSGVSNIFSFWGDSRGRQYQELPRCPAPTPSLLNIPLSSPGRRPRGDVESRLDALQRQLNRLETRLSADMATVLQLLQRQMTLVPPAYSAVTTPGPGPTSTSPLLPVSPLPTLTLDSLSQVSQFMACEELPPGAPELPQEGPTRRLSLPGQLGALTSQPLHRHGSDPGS
Chain of Trypanothione reductase (P28593 whole entry): as the sequence (P28593 whole entry, looked up) above

SMILES	inhibition (Trypanosoma brucei)	inhibition [1] [%]	inhibition [2] [%]	inhibition at 10 µM (CYP1A2) [%]	inhibition at 10 µM (CYP2C9) [%]	inhibition at 10 µM (CYP2C19) [%]	inhibition at 10 µM (CYP2D6) [%]	inhibition at 10 µM (CYP3A4) [%]	inhibition [4] [%]	solubility kinetic [6] [µM]	solubility kinetic [7] [µM]	inhibition at 10 µM (hERG (KCNH2)) [%]	viability at 10 µM [3] [%]	Activity (786-0) [%]	further results
O=C1c2cc3ccccc3cc2C(=O)c2c1oc1c2c(=O)oc2ccccc21	inactive	7.9	2.1	38.5	42.4	35.7	55	7.93	5.16	35 (≈ 12.8 µg/mL)	70 (≈ 25.6 µg/mL)	9.77	140	89.59	inhibition [5]: 6.11%
O=C1C=C(Oc2ccccc2)C(=O)c2ccccc21	Active	29	23	–	–	–	–	–	–	–	–	–	–	–	–
c1cc2cc(-c3ccc(C4(N5CCCC5)CCCCC4)s3)ccc2[nH]1	–	–	–	–	–	–	–	–	–	–	–	–	–	–	Ki (Trypanothione reductase): 4 µM
O=C1c2ccccc2C(=O)c2c1oc1c2c(=O)oc2ccccc21	–	–	–	48.2	32.4	46.1	71	14.8	–	70 (≈ 22.1 µg/mL)	70 (≈ 22.1 µg/mL)	-20.3	146	89.15	inhibition [8]: 18%; inhibition [9]: 19.1%; inhibition [10]: -0.4%; inhibition [11]: -6.44%
CC(=O)Oc1cccc2c1C(=O)c1oc3c(c1C2=O)c(=O)oc1ccccc13	inactive	–	–	93.5	99.2	109	108	88.7	–	35 (≈ 13.1 µg/mL)	35 (≈ 13.1 µg/mL)	86.8	183	90.52	inhibition [8]: 35.2%; inhibition [9]: 41%; inhibition of growth at 5 µM [12]: 38%

More lines, main results first:

inhibition (Trypanosoma brucei)	inhibition [1] [%]	inhibition [2] [%]	inhibition at 10 µM (CYP1A2) [%]	inhibition at 10 µM (CYP2C9) [%]	inhibition at 10 µM (CYP2C19) [%]	inhibition at 10 µM (CYP2D6) [%]	inhibition at 10 µM (CYP3A4) [%]	inhibition [4] [%]	solubility kinetic [6] [µM]	solubility kinetic [7] [µM]	SMILES	inhibition at 10 µM (hERG (KCNH2)) [%]	viability at 10 µM [3] [%]	Activity (786-0) [%]	further results
inactive	37	37.2	94.6	92.5	103	106	88.2	–	35 (≈ 13.1 µg/mL)	35 (≈ 13.1 µg/mL)	CC(=O)Oc1cccc2c1C(=O)c1c(oc3c1c(=O)oc1ccccc13)C2=O	4.02	157	98.86	–
88%	8.1	20.6	87.2	61.6	71	101	22.1	2.98	70 (≈ 24.2 µg/mL)	35 (≈ 12.1 µg/mL)	COc1cccc2c1C(=O)c1c(oc3c1c(=O)oc1ccccc13)C2=O	-58	130	96.22	inhibition of growth at 5 µM [12]: 29%; inhibition [5]: -6.79%
–	–	–	40.8	44.6	83.8	95.2	9.44	-5.5	14 (≈ 4.65 µg/mL)	35 (≈ 11.6 µg/mL)	O=C1c2cccc(O)c2C(=O)c2c1oc1c2c(=O)oc2ccccc21	19.5	167	85.82	inhibition [13]: 11.6%; inhibition [14]: 42.9%
